This is a sample that favours compounds with a hit; in the whole collection about 3.5% have one here.
RGS4 pot – RGS4 potentiation or activation; HEK293 M3R/inducible RGS4, carbachol calcium flux Fluo4; stronger effect = lower value; B-score at 10 µM; 0.92% of 310,000 active; AID 463111;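 active means B-score of the integrated calcium signal more than 4 SD below the library mean, with starting fluorescence not abnormally high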;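 further: negative B-score means reduced calcium response which marks RGS4 activation or potentiation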
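test system = M3R-expressing HEK293 line, RGS4 induced by doxycycline | probe or stimulus = carbachol at ECmax as muscarinic agonist stimulus | timing = dye loading 30 min 37 °C, buffer rest 30 min RT | signal = calcium dye Fluo4 fluorescence | evaluation = B score from integrated fluorescence ratio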
MrgX1 PAM – human MrgX1 positive allosteric modulation, primary screen | MrgX1-HEK293, Fluo-4 calcium flux, FDSS; stronger effect = higher value | 0.63% of 310,000 active | AID 588675 | B-score at 10 µM;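 active means plate-corrected calcium response at least 3 library SD above typical, normal starting fluorescence, not activating the receptor alone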;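 further: compound read alongside a low EC10 to EC30 dose of BAM8-22 agonist; peak minus trough fluorescence over baseline measured at the second addition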
Target sequence (Q96LB2 whole entry, looked up): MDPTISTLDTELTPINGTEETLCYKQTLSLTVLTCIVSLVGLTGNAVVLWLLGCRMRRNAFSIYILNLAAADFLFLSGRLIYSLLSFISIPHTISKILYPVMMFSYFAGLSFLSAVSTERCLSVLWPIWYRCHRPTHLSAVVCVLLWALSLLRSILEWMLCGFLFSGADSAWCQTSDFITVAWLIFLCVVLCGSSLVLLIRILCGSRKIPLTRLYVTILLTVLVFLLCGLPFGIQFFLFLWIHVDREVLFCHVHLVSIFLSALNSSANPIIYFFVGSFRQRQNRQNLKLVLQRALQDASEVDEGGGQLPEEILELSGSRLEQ
MrgX1 antagonist – antagonists of human MrgX1 receptor; Q96LB2; MRGX1-HEK293 calcium flux, Fluo-4, BAM8-22 antagonism; stronger effect = lower value; B-score at 10 µM; 1.3% of 310,000 active; AID 588676;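 active means calcium-response B-score plate-corrected more than 3 library SD below zero, starting fluorescence within 5 deviations, no agonist response on first addition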;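 further: peak minus trough fluorescence over baseline after final BAM8-22 challenge near maximal dose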
MrgX1 agonist – human MrgX1 receptor agonism, primary screen; Q96LB2; MrgX1-HEK293 cells, Fluo-4 calcium fluorescence, agonist mode; stronger effect = higher value; 0.44% of 310,000 active; B-score at 10 µM;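 active means calcium response B-score plate-corrected fluorescence ratio at least 3 library SD, with starting fluorescence B-score inside 5 SD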
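Material: HEK293 cells stably expressing human MrgX1 receptor | Quantity: 15,000 cells per well | Times: Cells plated overnight, dye loaded 0.5 h 37 °C, 0.5 h room temperature | Measured by: Kinetic Fluo-4 NW fluorescence of intracellular calcium | Control set: Positive and negative controls per plate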
RGS4 block – human RGS4 inhibition; P49798; HEK293 M3R/RGS4 inducible, Fluo-4 calcium flux; stronger effect = higher value; triggered by carbachol at its EC20; B-score at 10 µM; 0.45% of 310,000 active; AID 463165;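 active means B-score, a plate-corrected calcium signal, over three deviations above library mean, with baseline fluorescence within five deviations of library mean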;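 further: RGS4 expression induced by doxycycline in cells with stable M3 receptor; B-score is computed from the integrated fluorescence ratio over baseline after carbachol; higher B-score means a larger calcium signal and so more RGS4 inhibition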
Target sequence (P49798 whole entry, looked up): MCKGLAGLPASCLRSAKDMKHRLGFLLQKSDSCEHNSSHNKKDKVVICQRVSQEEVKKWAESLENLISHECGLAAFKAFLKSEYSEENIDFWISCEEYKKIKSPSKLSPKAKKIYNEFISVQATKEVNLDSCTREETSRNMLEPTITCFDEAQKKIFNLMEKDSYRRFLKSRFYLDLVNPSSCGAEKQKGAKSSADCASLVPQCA
MrgX1 ant reconf – reconfirmed antagonist of human MrgX1 receptor signaling | shares compounds with MrgX1 antagonist | MrgX1-HEK293, BAM8-22 calcium flux, Fluo-4; stronger effect = lower value | remaining BAM8-22 calcium response % of control (stronger effect = lower value), % at 10 µM | 19% of 2,300 active;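 active means remaining agonist calcium response no higher than 100% minus 3 SD of agonist-only control wells, with starting fluorescence near control levels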;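 further: agonist BAM8-22 given at a near maximal EC90 to ECmax level; peak minus minimum fluorescence divided by baseline after agonist addition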
HEK293 Ca flux – MrgX1 antagonist counter-screen hit in parental HEK293 cells; fluorescence ratio F(max-min)/F0 at 10 µM; AID 624111; 2% of 4,000 active; shares compounds with MrgX1 antagonist; Fluo-4 calcium fluorescence, FDSS;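 active means duplicate-averaged calcium fluorescence ratio at least three times the standard deviation of buffer wells, a nonspecific response in parental cells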
HEK293 Ca counter – MrgX1 allosteric activator counter-screen hit in parental HEK293 cells; shares compounds with MrgX1 antagonist; parental HEK293 calcium flux, Fluo-4 fluorescence ratio; stronger effect = higher value; fluorescence ratio F(max-min)/F0 at 10 µM; 0.4% of 4,000 active; AID 624114;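 active means calcium fluorescence ratio, averaged over duplicates, at least 3 SD of the buffer-well ratio, meaning a nonspecific response in receptor-free cells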;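 further: untransfected parental HEK293 lacking MrgX1 used as counterscreen for MrgX1 allosteric activators; fluorescence change taken during the second addition on a kinetic imager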
HEK293 Ca cntr2 – counter-screen for MrgX1 activators: effect in parental HEK293 cells; fluorescence ratio F(max-min)/F0 at 10 µM; shares compounds with MrgX1 antagonist; Fluo-4 calcium fluorescence (FDSS); stronger effect = higher value; 8.7% of 4,000 active;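 active means calcium fluorescence ratio at least three times the spread of buffer wells, meaning a non-specific response in parental cells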
An asterisk follows results filed as active; i = inactive; . = not tested or not shown.

SMILES | RGS4 pot | MrgX1 PAM | MrgX1 antagonist | MrgX1 agonist | RGS4 block | MrgX1 ant reconf | HEK293 Ca flux | HEK293 Ca counter | HEK293 Ca cntr2
O=C(Nc1ccccc1)c1ccc2nc(-c3ccco3)c(-c3ccco3)nc2c1 | i | i | -4.6* | i | i | 79%* | i | i | i
Cc1cc(-c2ccc(C(C)C)c(S(=O)(=O)Nc3ccccn3)c2)on1 | i | i | i | i | i | . | . | . | .
CCN1C(=O)c2ccc(C(=O)Nc3ccc(O)cc3C)cc2C1=O | i | i | i | i | i | . | . | . | .
CC/C(=N\NC(=O)c1cc(C)nc2ccccc12)c1ccc(C)s1 | i | i | i | i | i | . | . | . | .
Cc1c(C)c2c(OCC(=O)Nc3ccc(CCO)cc3)cc3c(c2oc1=O)CCC(C)(C)O3 | i | i | -6.2* | i | i | i | i | i | i
CCOc1ccccc1N(CC(=O)N1CCC(C)CC1)S(=O)(=O)c1ccc(C)cc1 | i | i | i | i | i | . | . | . | .
COc1cc(C#N)c(NC(=S)N2CCOCC2)cc1OC | i | i | i | i | i | . | . | . | .
O=C(NCCN1CCOCC1)c1ccccc1N1C(=O)[C@@H]2Cc3c([nH]c4ccccc34)C(c3ccccc3)N2C1=O (stereo not given in full) | i | i | -6.8* | i | i | i | i | i | i
CCCNC(=O)N1CCCC(C(=O)c2cccc(Cl)c2)C1 (stereo not given) | i | i | i | i | i | . | . | . | .
Cc1onc(-c2c(F)cccc2Cl)c1C(=O)Nc1nccs1 | i | i | -4.6* | i | i | i | i | i | i
COCCNC(=O)C1CC2Cn3c(nc4cc(C)c(C)cc43)C2N1C (stereo not given) | i | i | i | i | i | . | . | . | .
Cc1ccc(N2CN(Cc3ccco3)CNC2=S)c(C)c1 | i | i | -6.3* | i | i | i | i | i | i
O=[N+]([O-])c1c(NCCCO)cc(Sc2ccc(Cl)cc2)c2nonc12 | i | i | i | i | i | . | . | . | .
Cc1cc(C)c(NC(=O)COc2ccccc2C(=O)Nc2ccc3c(c2)oc2ccccc23)c(C)c1 | i | i | i | i | i | . | . | . | .
CN(CCC1CCOCC1)C(=O)CC1C(=O)NCCN1Cc1ccccc1F (stereo not given) | i | i | i | i | i | . | . | . | .
CCCn1nnnc1NCc1cccc(Cl)c1 | i | i | i | i | i | . | . | . | .
CC/C(=N\NC(=O)CSc1ncccn1)c1ccc2c(c1)OCCO2 | i | i | i | i | i | . | . | . | .
COc1ccccc1NS(=O)(=O)c1cc(NC(=O)c2ccc(Cl)nc2)ccc1Cl | i | i | -14* | i | i | 54%* | i | i | i
CCCCCNC(=O)Cn1c(=O)c2c(ncn2CC(C)C)n(Cc2ccccc2)c1=O | i | i | i | i | i | . | . | . | .
CCO[C@@H]1OC(C(=O)N2CCCCCCC2)=C[C@H](C2CCCCC2)[C@H]1CCCO | i | i | i | i | i | . | . | . | .
Cc1ccc(C(=O)Nc2cccc3[nH]c(C(F)(F)F)nc23)cc1 | i | i | i | i | i | . | . | . | .
Cc1cccc(CNC(=O)Cn2ccc3cc(S(=O)(=O)N4CCCC4)ccc32)c1 | i | i | -6.8* | i | i | i | i | i | i
O=C(CSc1nccc2ccccc12)N1CCN(c2ccccn2)CC1 | i | i | i | i | i | . | . | . | .
CCc1cccc(C)c1NC(=O)C1=C(C(=O)O)CCCC1 | i | i | -7.8* | i | i | i | i | i | i
Cc1ccc(NC(=O)C2CCN(S(=O)(=O)c3ccc4c(c3)NC(=O)C(C)S4)CC2)cc1Cl (stereo not given) | i | i | -4.6* | i | i | 86%* | i | i | i
SMILES | RGS4 pot | MrgX1 PAM | MrgX1 antagonist | MrgX1 agonist | RGS4 block | MrgX1 ant reconf | HEK293 Ca flux | HEK293 Ca counter | HEK293 Ca cntr2
CC(C)c1c(C(=O)N/N=C/C2CC=CCC2)nnn1-c1nonc1N (stereo not given) | i | i | i | i | i | . | . | . | .
Cc1ccc(OCCCC(=O)NC(C)c2ccccc2)cc1 (stereo not given) | i | i | i | i | i | . | . | . | .
Cc1ccc(C(=O)CN2C(=O)C(=O)N(Cc3ccccc3)C2=O)cc1 | i | i | -6.4* | i | i | 80%* | i | i | i
COc1ccc(-c2[nH]ncc2CN2CCN(c3ccc(F)cc3)CC2)cc1 | i | i | i | i | i | . | . | . | .
CC1S/C(=N/N=C/c2cccs2)NC1=O (stereo not given) | i | i | i | i | i | . | . | . | .
O=C(CCc1ccccc1)NC1CCSC1=O (stereo not given) | i | i | -6.1* | i | i | i | i | i | i
Cc1ccc2c(c1)COc1c3ccc(C(=O)N[C@@H](CO)C(C)C)cc3nn1-2 | i | i | -5.7* | i | i | i | i | i | i
CCN(C(=O)CSc1ccc2ccccc2c1)C1CCS(=O)(=O)C1 (stereo not given) | i | i | -4.6* | i | i | i | i | i | i
O=C(NC1CCCN(c2ccc(C(F)(F)F)cn2)C1)c1cc(Cl)ccc1F (stereo not given) | i | i | -6.6* | i | i | i | i | i | i
O=C(Nc1ccncc1)c1cncc(Br)c1 | i | i | -5.4* | i | i | i | i | i | i
COc1ccc(Nc2nc(-c3ccccc3)c(C(=O)Nc3cccnc3)s2)cc1 | i | i | i | i | i | . | . | . | .
Cc1ccc(S(=O)(=O)N(C)c2ccc(C(=O)N3CCN(Cc4ccc5c(c4)OCO5)CC3)cc2)cc1 | i | i | -5.2* | i | i | i | i | i | i
COc1ccc(C2CC(=O)C(C=NCCO)=C(O)C2)cc1 (stereo not given) | i | i | i | i | i | . | . | . | .
OC(CNC1CCCC1)COc1ccc(-c2ccccc2)cc1 (stereo not given) | i | i | i | i | i | . | . | . | .
Fc1ccccc1NC(=S)Nc1ccc(Br)cc1 | i | i | -6.1* | i | i | 71%* | i | i | i
COc1ccc(S(=O)(=O)Nc2ccccc2C(=O)Nc2nc(-c3ccc(F)cc3)cs2)cc1OC | i | i | -8.7* | i | i | i | i | i | i

High-throughput results deposited in PubChem by Johns Hopkins Ion Channel Center.
